From ChEMBL document CHEMBL1125829, “1,3,8-trisubstituted xanthines. Effects of substitution pattern upon adenosine receptor A1/A2 affinity” (J Med Chem, 1991)

How the values were obtained:
Adenosine receptor A1 [1] = target: T1, Adenosine receptor A1 (Rattus norvegicus, UniProt P25099); assay: Binding affinity against adenosine A1 receptor in rat cortex by the displacement of [3H]cyclohexyladenosine (CHA).; format: tissue-based
T1 sequence (P25099 whole entry): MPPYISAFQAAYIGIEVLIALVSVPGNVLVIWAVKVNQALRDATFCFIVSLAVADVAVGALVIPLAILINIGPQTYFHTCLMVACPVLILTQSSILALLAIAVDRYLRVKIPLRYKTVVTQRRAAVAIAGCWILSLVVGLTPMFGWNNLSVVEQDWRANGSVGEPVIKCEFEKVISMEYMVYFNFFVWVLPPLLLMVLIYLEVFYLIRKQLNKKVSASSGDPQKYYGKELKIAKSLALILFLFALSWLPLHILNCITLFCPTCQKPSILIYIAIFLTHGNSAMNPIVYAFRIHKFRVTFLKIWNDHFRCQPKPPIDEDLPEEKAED

Adenosine A2 receptor [2] = target: T2, Adenosine A2 receptor (Rattus norvegicus, UniProt P29276+P30543); assay: Binding affinity against adenosine A2 receptor in rat striatum by the displacement of [3H]N-ethyladenosine-5''-uronamide(NECA).; format: tissue-based
Adenosine receptor A1 [3] = target: T1, Adenosine receptor A1; assay: Binding affinity against Adenosine A1 receptor in rat cortex by displacement of [3H]cyclohexyladenosine (CHA)
How it was run: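 Male Sprague-Dawley rat cerebral cortex membranes, homogenized in 50 mM Tris-HCl pH 7.4, pretreated 30 min at 37 °C with ADA (2 IU/mL), 7.5 mg tissue per tube. 1.0 nM [3H]CHA, 12 xanthine concentrations, triplicates, 2 h at 25 °C; nonspecific with 10 μM 2-chloroadenosine; filtration, scintillation counting.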

Adenosine A2 receptor [4] = target: T2, Adenosine A2 receptor; assay: Binding affinity against Adenosine A2 receptor in rat striatum by displacement of [3H]N-ethyladenosine-5''-uronamide(NECA); format: tissue-based
How it was run: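 Male Sprague-Dawley rat striatal membranes, 5 mg tissue, in 50 mM Tris-HCl pH 7.7 with 10 mM MgCl2, 0.1 unit/mL ADA and 50 nM CPA to block A1 sites. 4 nM [3H]NECA, 12 xanthine concentrations, triplicates, 1 h at room temperature; nonspecific with 100 μM CPA; filtration counting. IC50 by log-logit, Ki by Cheng-Prusoff (Kd 4 nM).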

[5] = target: Adenosine receptors; A1 & A2 (Rattus norvegicus) (UniProt P29276+P25099+P30543); assay: Ratio of binding affinities for adenosine A2 and A1 receptors; format: protein assay

SMILES	Ki (Adenosine receptor A1 [1]) [nM]	Ki (Adenosine A2 receptor [2]) [nM]	Ki (Adenosine receptor A1 [3]) [nM]	Ki (Adenosine A2 receptor [4]) [nM]	Ratio [5]
CCCn1c(=O)c2nc(-c3ccc(C#N)cc3)[nH]c2n(CCC)c1=O	4.48	189			
CCCn1c(=O)n(C)c(=O)c2[nH]c(CCc3ccccc3)nc21	259	1050			
CCCn1c(=O)c2nc(-c3ccncc3)[nH]c2n(C)c1=O	27.6	3760			
CCCn1c(=O)n(C)c(=O)c2[nH]c(-c3ccsc3)nc21			4.68	70.3	15
CCCn1c(=O)n(C)c(=O)c2[nH]c(-c3ccc(O)cc3)nc21	2.54	81.5			
CCCn1c(=O)n(C)c(=O)c2[nH]c(-c3ccncc3)nc21	21.8	476			
CCCn1c(=O)c2nc(-c3ccsc3)[nH]c2n(CCC)c1=O	2.04	39.4			
CCCn1c(=O)c2nc(-c3cccs3)[nH]c2n(CCC)c1=O				173	54
CCCn1c(=O)n(C)c(=O)c2[nH]c(-c3cccnc3)nc21			72.8	1200	16
CCCn1c(=O)c2nc(C3CCCC3)[nH]c2n(C)c1=O	1.06	1010			
CCCn1c(=O)c2nc(-c3cccnc3)[nH]c2n(CCC)c1=O			11.6	347	30
CCCn1c(=O)c2nc(-c3ccc(C#N)cc3)[nH]c2n(C)c1=O	5.95	446			
CCCn1c(=O)c2nc(-c3ccc(O)cc3)[nH]c2n(C)c1=O	1.28	263			
CCCn1c(=O)c2nc(-c3ccccc3)[nH]c2n(C)c1=O		553			
CCCn1c(=O)c2nc(-c3cccnc3)[nH]c2n(C)c1=O				3100	44
CCCn1c(=O)c2nc(-c3ccsc3)[nH]c2n(C)c1=O			6.4	315	49
CCCn1c(=O)n(C)c(=O)c2[nH]c(C3CCCC3)nc21	0.85	247			

SMILES	Ki (Adenosine receptor A1 [1]) [nM]	Ki (Adenosine A2 receptor [2]) [nM]	Ki (Adenosine receptor A1 [3]) [nM]	Ki (Adenosine A2 receptor [4]) [nM]	Ratio [5]
CCCn1c(=O)c2nc(C3CCCCC3)[nH]c2n(C)c1=O	5.02	995			
CCCn1c(=O)c2nc(-c3ccc(O)cc3)[nH]c2n(CCC)c1=O	0.63				
CCCn1c(=O)c2nc(/C=C/c3ccccc3)[nH]c2n(CCC)c1=O		85.1			
CCCn1c(=O)n(C)c(=O)c2[nH]c(C3CCCCC3)nc21	1.81	403			
CCCn1c(=O)c2nc(-c3cccs3)[nH]c2n(C)c1=O			9.68	719	74
CCCn1c(=O)c2nc(/C=C/c3ccccc3)[nH]c2n(C)c1=O	49.6	58			
CCCn1c(=O)c2[nH]c(-c3cccs3)nc2n(CCC)c1=O			3.2		
Cn1c(=O)c2nc(-c3ccccc3)[nH]c2n(C)c1=O [8-PHENYL THEOPHYLLINE]		644			
CCCn1c(=O)n(C)c(=O)c2[nH]c(-c3cccs3)nc21	8.93	329			
CCCn1c(=O)n(C)c(=O)c2[nH]c(/C=C/c3ccccc3)nc21		46.5			
CCCn1c(=O)n(C)c(=O)c2[nH]c(-c3ccccc3)nc21		93.3			
CCCn1c(=O)c2nc(-c3ccncc3)[nH]c2n(CCC)c1=O	3.23	136			
CCCn1c(=O)c2nc(CCc3ccccc3)[nH]c2n(CCC)c1=O	57.8	593			
CCCn1c(=O)c2[nH]c(-c3cccnc3)nc2n(C)c1=O			70.2		
CCCn1c(=O)c2nc(CCc3ccccc3)[nH]c2n(C)c1=O	275	1440			
CCCn1c(=O)n(C)c(=O)c2[nH]c(-c3ccc(C#N)cc3)nc21	13.9	254			
